Results: ChEMBL document CHEMBL4219025 (J Med Chem, 2018)
The source made the active and inactive calls. The rule behind the calls is not given here.

Legend:
[1] = molecular target: T1, NAD-dependent protein deacetylase sirtuin-2 (Homo sapiens, UniProt Q8IXJ6); test: Inhibition of recombinant human His10-tagged Sirt2 (56 to 356 residues) expressed in Escherichia coli BL21(DE3) using Z-(Ac)Lys-AMC as substrate measured after 4 hrs by high-throughput fluorescence based assay
T1 sequence (Q8IXJ6 whole entry): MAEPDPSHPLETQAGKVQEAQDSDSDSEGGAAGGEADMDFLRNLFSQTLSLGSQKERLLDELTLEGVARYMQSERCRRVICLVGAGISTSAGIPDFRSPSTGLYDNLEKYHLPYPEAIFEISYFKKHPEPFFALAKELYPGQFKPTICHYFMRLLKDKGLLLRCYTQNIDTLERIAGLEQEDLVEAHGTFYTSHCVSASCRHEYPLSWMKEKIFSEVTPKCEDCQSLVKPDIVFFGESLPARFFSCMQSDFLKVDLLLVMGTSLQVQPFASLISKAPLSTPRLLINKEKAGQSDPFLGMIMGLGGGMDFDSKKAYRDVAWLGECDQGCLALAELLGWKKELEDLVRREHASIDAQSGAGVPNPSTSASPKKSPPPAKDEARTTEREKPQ

[2] = molecular target: T2, NAD-dependent protein deacetylase sirtuin-1 (Homo sapiens, UniProt Q96EB6); test: Inhibition of recombinant human GST-tagged Sirt1 (133 to 747 residues) using Z-(Ac)Lys-AMC as substrate measured after 4 hrs by high-throughput fluorescence based assay
T2 sequence (Q96EB6 whole entry): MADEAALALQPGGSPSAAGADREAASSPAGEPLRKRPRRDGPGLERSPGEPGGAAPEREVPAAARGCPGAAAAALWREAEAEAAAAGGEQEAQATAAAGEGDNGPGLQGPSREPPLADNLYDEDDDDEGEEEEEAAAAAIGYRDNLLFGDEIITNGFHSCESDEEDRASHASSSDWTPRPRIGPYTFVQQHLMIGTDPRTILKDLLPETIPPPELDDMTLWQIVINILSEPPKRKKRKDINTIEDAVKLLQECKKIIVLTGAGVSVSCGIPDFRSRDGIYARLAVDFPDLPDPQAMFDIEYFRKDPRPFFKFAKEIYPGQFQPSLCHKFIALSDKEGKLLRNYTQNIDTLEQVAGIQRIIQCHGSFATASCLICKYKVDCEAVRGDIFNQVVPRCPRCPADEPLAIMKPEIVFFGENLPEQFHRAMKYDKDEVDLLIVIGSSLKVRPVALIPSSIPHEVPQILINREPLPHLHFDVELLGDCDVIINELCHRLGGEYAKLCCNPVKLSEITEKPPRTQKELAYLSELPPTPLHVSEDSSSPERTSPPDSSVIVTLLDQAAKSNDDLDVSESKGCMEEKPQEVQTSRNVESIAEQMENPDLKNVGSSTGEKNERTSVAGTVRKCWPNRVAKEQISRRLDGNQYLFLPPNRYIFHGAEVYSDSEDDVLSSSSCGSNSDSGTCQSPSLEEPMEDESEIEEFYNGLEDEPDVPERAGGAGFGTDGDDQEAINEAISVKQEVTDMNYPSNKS

[3] = molecular target: T3, NAD-dependent protein deacetylase sirtuin-3, mitochondrial (Homo sapiens, UniProt Q9NTG7); test: Inhibition of recombinant human His10-tagged Sirt3 (118 to 395 residues) expressed in Escherichia coli BL21(DE3) using Z-(Ac)Lys-AMC as substrate measured after 4 hrs by high-throughput fluorescence based assay
T3 sequence (Q9NTG7 whole entry): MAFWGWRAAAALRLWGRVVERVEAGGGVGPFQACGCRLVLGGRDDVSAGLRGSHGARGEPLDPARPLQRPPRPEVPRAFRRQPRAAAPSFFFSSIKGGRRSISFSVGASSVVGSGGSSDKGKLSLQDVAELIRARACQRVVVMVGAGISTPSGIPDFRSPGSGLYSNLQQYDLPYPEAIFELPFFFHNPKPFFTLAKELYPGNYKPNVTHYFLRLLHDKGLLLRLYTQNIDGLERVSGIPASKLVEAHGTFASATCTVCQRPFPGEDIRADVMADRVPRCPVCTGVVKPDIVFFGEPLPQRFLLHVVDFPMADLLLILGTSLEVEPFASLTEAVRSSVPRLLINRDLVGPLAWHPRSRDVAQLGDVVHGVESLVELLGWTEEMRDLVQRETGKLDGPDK

[4] = molecular target: T4, Protein cereblon/NAD-dependent protein deacetylase sirtuin-2 (Homo sapiens) (UniProt Q8IXJ6+Q96SW2); test: Induction of cereblon-mediated Sirt2 degradation in human HeLa cells at 0.05 to 5 uM after 4 hrs by Western blot method; assay type: cell-based
In short: (§1)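 HeLa cells in DMEM high glucose with 10% FCS, 37 °C, 5% CO2; 2x10^5 cells per 6-well (endogenous Sirt1/Sirt2) or 2x10^4 EGFP-Sirt2-HeLa per 24-well. Cycloheximide applied before compound (5 µg/ml 6-well, 3 µg/ml 24-well); 4 h default incubation, DMSO controls. Lysed in reducing sample buffer, 10% SDS-PAGE, PVDF, rabbit anti-Sirt2/Sirt1/GAPDH 1:5000, ECL; background-subtracted band intensities normalized to mean control.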

[5] = molecular target: T4, Protein cereblon/NAD-dependent protein deacetylase sirtuin-2 (Homo sapiens); test: Induction of cereblon-mediated Sirt2 degradation in human HeLa cells at 10 uM after 2 hrs by Western blot method; assay type: cell-based; in short: as §1
[6] = molecular target: T4, Protein cereblon/NAD-dependent protein deacetylase sirtuin-2 (Homo sapiens); test: Induction of cereblon-mediated EGFP-fused Sirt2 degradation in human HeLa cells assessed as increase in tubulin acetlyation at 10 uM after 4 hrs by DAPI dye-based immunofluorescent microscopic analysis; assay type: cell-based
[7] = molecular target: T4, Protein cereblon/NAD-dependent protein deacetylase sirtuin-2 (Homo sapiens); test: Induction of cereblon-mediated EGFP-fused Sirt2 (unknown origin) degradation expressed in human HeLa cells at 10 uM after 4 hrs in presence of 2-(4,6-dimethylpyrimidin-2-ylthio)-N-(5-(3-((1-(2-methoxyethyl)-1H-1,2,3-triazol-4-yl)methoxy)benzyl)thiazol-2-yl)acetamide and proteosome inhibitor MG132 by Western blot method; assay type: cell-based; in short: as §1
[8] = molecular target: T4, Protein cereblon/NAD-dependent protein deacetylase sirtuin-2 (Homo sapiens); test: Induction of cereblon-mediated Sirt2 degradation in human HeLa cells at 10 uM after 1 to 6 hrs by Western blot method; assay type: cell-based; in short: as §1
[9] = molecular target: T4, Protein cereblon/NAD-dependent protein deacetylase sirtuin-2 (Homo sapiens); test: Induction of cereblon-mediated EGFP-fused Sirt2 (unknown origin) degradation expressed in human HeLa cells at 10 uM after 4 hrs by Hoechst 33342 staining-based fluorescent microscopic method; assay type: cell-based
In short: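 Live EGFP-Sirt2-expressing HeLa cells: 2x10^4 cells seeded on glass imaging dishes in complete medium overnight, treated with 10 μM compound for 4 h (DMSO controls), medium switched to phenol red-free DMEM, nuclei stained 0.5 µg/mL Hoechst 33342 for 5 min; confocal live imaging with 40× oil objective.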

[10] = molecular target: T4, Protein cereblon/NAD-dependent protein deacetylase sirtuin-2 (Homo sapiens); test: Induction of cereblon-mediated Sirt2 degradation in human HeLa cells after 4 hrs by Western blot method; assay type: cell-based; in short: as §1
[11] = molecular target: Protein cereblon/NAD-dependent protein deacetylase sirtuin-1 (Homo sapiens) (UniProt Q96EB6+Q96SW2); test: Induction of cereblon-mediated Sirt1 degradation in human HeLa cells at 10 uM after 1 to 6 hrs by Western blot method; assay type: cell-based; in short: as §1
Sequence of Protein cereblon/NAD-dependent protein deacetylase sirtuin-1 (Homo sapiens) (Q96SW2 whole entry, looked up, one chain of several): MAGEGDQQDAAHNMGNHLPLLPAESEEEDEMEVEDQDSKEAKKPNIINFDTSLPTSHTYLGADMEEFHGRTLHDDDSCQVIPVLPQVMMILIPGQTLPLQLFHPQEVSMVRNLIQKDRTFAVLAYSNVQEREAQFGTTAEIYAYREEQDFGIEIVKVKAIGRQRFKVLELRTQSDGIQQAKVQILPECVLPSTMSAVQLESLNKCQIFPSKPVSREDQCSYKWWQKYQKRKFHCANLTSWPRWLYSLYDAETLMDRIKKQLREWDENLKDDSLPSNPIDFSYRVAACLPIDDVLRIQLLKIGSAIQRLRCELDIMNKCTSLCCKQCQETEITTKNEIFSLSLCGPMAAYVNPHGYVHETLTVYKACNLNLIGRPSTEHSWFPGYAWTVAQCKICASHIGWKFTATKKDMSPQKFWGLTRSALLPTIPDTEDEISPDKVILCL

T4 sequence (Q96SW2 whole entry, looked up, one chain of several): as above

SMILES: C#CCOc1cccc(Cc2cnc(NC(=O)CSc3nc(C)cc(C)n3)s2)c1
- IC50 [1]: 2.4 µM
- IC50 [2]: > 100 µM

SMILES: Cc1cc(C)nc(SCC(=O)Nc2ncc(Cc3cccc(OCc4cn(Cc5ccccc5)nn4)c3)s2)n1
- IC50 [1]: 0.16 µM
- IC50 [2]: > 100 µM
- IC50 [3]: > 100 µM

SMILES: Cc1cc(C)nc(SCC(=O)Nc2ncc(Cc3cccc4ccc(Cl)cc34)s2)n1
- IC50 [2]: > 100 µM

SMILES: Cc1cc(C)nc(SCC(=O)Nc2ncc(Cc3cccc(OCc4cn(CCOCCOCCOCCOCCOCCOCCOCCOCCOCCOCCOCCNC(=O)CCCCC5SCC6NC(=O)NC65)nn4)c3)s2)n1 (stereo not given)
- IC50 [1]: 0.31 µM
- IC50 [2]: > 100 µM
- IC50 [3]: > 100 µM

SMILES: COCCn1cc(COc2cccc(Cc3cnc(NC(=O)CSc4nc(C)cc(C)n4)s3)c2)nn1
- IC50 [2]: 100 µM
- IC50 [3]: > 100 µM
- Activity [4]: inactive

SMILES: Cc1cc(C)nc(SCC(=O)Nc2ncc(Cc3cccc(OCc4cn(CCCCNC(=O)COc5cccc6c5C(=O)N(C5CCC(=O)NC5=O)C6=O)nn4)c3)s2)n1 (stereo not given)
- IC50 [1]: 0.25 µM
- Activity [5]: Active
- Activity [6]: Active
- IC50 [2]: > 100 µM
- IC50 [3]: > 100 µM
- Activity [7]: inactive
- Activity [8]: Active
- Activity [9]: Active
- Activity [10]: Dose-dependent effect
- Activity [11]: inactive

SMILES: Cc1cc(C)nc(SCC(=O)Nc2ncc(Cc3cccc4ccccc34)s2)n1
- IC50 [2]: > 100 µM
- IC50 [3]: > 100 µM

SMILES: O=C1CCC(N2C(=O)c3ccccc3C2=O)C(=O)N1 (stereo not given)
- Activity [4]: inactive
